Structures are written as SMILES. The source made the active and inactive calls. The rule behind the calls is not given here.

The test system of test [1] is Rattus norvegicus. In words: Inhibition of 5-HTP accumulation in hemisphere of rat brain after subcutaneous administration of compound before 60 min to death. In kind it is functional, organism-based. The gist of the method:
(§1)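 Nonpretreated rats were given each enantiomer sc 60 min before death. NSD 1015 (100 mg/kg ip) was given 30 min before death, and 5-HTP or Dopa accumulation was measured in brain regions. Values are means ± SEM, n = 4 (some groups n = 3). Statistics: ANOVA followed by Student's t test.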

Test [2] relates to Rattus norvegicus. Description: Inhibition of 5-HTP accumulation in limbic part of rat brain after subcutaneous administration of compound before 60 min to death. In kind it is functional, organism-based. As to conditions: Limbic system. In outline: as §1
Test [3] concerns Rattus norvegicus. In words: Inhibition of 5-Hydroxy tryptamine accumulation in hemispheres of rat brain after subcutaneous administration. The test is classed as functional. Particulars: sc.
The subject of test [4] is Rattus norvegicus. In words: Inhibition of 5-Hydroxy tryptamine accumulation in limbic part of rat brain after subcutaneous administration. The test is classed as functional. Particulars: sc.
Test [5] has as its system Rattus norvegicus. In words: Inhibition of 5-Hydroxy tryptamine accumulation in striatum part of rat brain after subcutaneous administration. The test is classed as functional. As to conditions: sc.
For test [6], the system named is Rattus norvegicus. In words: Inhibition of dopamine accumulation in limbic part of rat brain after subcutaneous administration; I= Inactive. In kind it is functional, organism-based.
The subject of test [7] is Rattus norvegicus. In words: Inhibition of dopamine accumulation in striatum part of rat brain after subcutaneous administration; I= Inactive. In kind it is functional, organism-based.
Test [8] deals with Rattus norvegicus. In words: Inhibition of 5-Hydroxy tryptamine accumulation in hemispheres of rat brain after subcutaneous administration; I= Inactive. In kind it is functional, organism-based.
Test [9] concerns Rattus norvegicus. Description: Inhibition of 5-Hydroxy tryptamine accumulation in limbic part of rat brain after subcutaneous administration; I= Inactive. In kind it is functional, organism-based.
The test system of test [10] is Rattus norvegicus. In words: Inhibition of 5-Hydroxy tryptamine accumulation in striatum part of rat brain after subcutaneous administration; I= Inactive. In kind it is functional, organism-based.
Test [11] relates to Rattus norvegicus. Description: Inhibition of dopamine accumulation in limbic part of rat brain after subcutaneous administration. The test is classed as functional. As to conditions: sc.
The test system of test [12] is Rattus norvegicus. Description: Inhibition of dopamine accumulation in striatum part of rat brain after subcutaneous administration. The test is classed as functional. As to conditions: sc.
Test [13] has as its system Rattus norvegicus. Description: Inhibition of 5-Hydroxy Tryptamine accumulation in hemispheres of rat brain after subcutaneous administration. The test is classed as functional. As to conditions: sc.
The subject of test [14] is Rattus norvegicus. Description: Inhibition of 5-Hydroxy Tryptamine accumulation in limbic part of rat brain after subcutaneous administration. Particulars: sc. The test is classed as functional.
In test [15] the test system is Rattus norvegicus. Description: Inhibition of 5-Hydroxy Tryptamine accumulation in striatum part of rat brain after subcutaneous administration. In kind it is functional. Particulars: sc.

In the case of `CCCN(CCC)[C@@H]1CCc2cccc(O)c2C1`, the Concentration worked out at 44 ng/g with Rattus norvegicus [1] and 63 ng/g in the test on Rattus norvegicus [2]. In addition, the ED50 is 0.052 µmol/kg in the test with Rattus norvegicus [3], 0.036 µmol/kg with Rattus norvegicus [4] and 0.048 µmol/kg with Rattus norvegicus [5]. The ED50 result with Rattus norvegicus [6] and with Rattus norvegicus [7] was “inactive” in each case.
On to `CCCN(CCC)[C@@H]1CCc2ccc(O)cc2C1`, for which the ED50 entry in the test with Rattus norvegicus [8], in the test on Rattus norvegicus [9] and in the test with Rattus norvegicus [10] was “inactive” throughout. For the same compound, the median effective dose (ED50) in the test on Rattus norvegicus [11] is 0.18 µmol/kg; in the test with Rattus norvegicus [12] it was 0.17 µmol/kg.
Consider `CCCN(CCC)C1CCc2cccc(O)c2C1` (racemic) [8-OH-DPAT], for which the ED50 was determined as 0.068 µmol/kg in the test on Rattus norvegicus [3], 0.048 µmol/kg with Rattus norvegicus [4] and 0.045 µmol/kg in the test with Rattus norvegicus [5]. Besides, the ED50 entry in the test with Rattus norvegicus [6] and with Rattus norvegicus [7] was “inactive” in each case.
Regarding `CCCN(CCC)C1CCc2ccc(O)cc2C1` (centres undefined), the ED50 entry in the test with Rattus norvegicus [8], with Rattus norvegicus [9] and in the test with Rattus norvegicus [10] was “inactive” in each case. Besides, the ED50 in the test with Rattus norvegicus [11] was determined as 0.027 µmol/kg; in the test with Rattus norvegicus [12], 0.03 µmol/kg.
As for `CCCN(CCC)[C@H]1CCc2cccc(O)c2C1`, the Concentration in the test on Rattus norvegicus [1] came to 57 ng/g; in the test on Rattus norvegicus [2], 84 ng/g. For the same compound, the ED50 in the test on Rattus norvegicus [13] amounted to 0.09 µmol/kg; in the test on Rattus norvegicus [14], 0.061 µmol/kg; in the test on Rattus norvegicus [15], 0.075 µmol/kg. Also, the ED50 entry in the test on Rattus norvegicus [6] and in the test on Rattus norvegicus [7] was “inactive” in each case.
Turning to `CCCN(CCC)C1CCc2c(O)cccc2C1` (centres undefined) [5-OH-DPAT], the ED50 result with Rattus norvegicus [8], in the test on Rattus norvegicus [9] and in the test with Rattus norvegicus [10] was “inactive” throughout. In addition, the ED50 in the test on Rattus norvegicus [11] was found to be 0.011 µmol/kg; with Rattus norvegicus [12], 0.009 µmol/kg.

The term ED50 denotes the dose that gives a 50% effect, or the effect in half of the subjects.

Source of the values: ChEMBL document CHEMBL1121677, “8-Hydroxy-2-(di-n-propylamino)tetralin, a new centrally acting 5-hydroxytryptamine receptor agonist” (1981).
